# Screens (PubChem BioAssay)
# Shown is part of a subset that was picked to be rich in hits.
# Fh CTSL1 inh: Fasciola hepatica cathepsin L1 inhibitors, primary screen, counter-screen for PFM18AAP inhibitor project, biochemical, QFRET, fluorogenic peptide substrate. recombinant F. hepatica cathepsin L1, Z-Leu-Arg-MCA fluorescence. inhibition, % at 5.96 µM. hit rate 0.49% among 300,000;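 active = inhibition above the mean of all tested compounds plus 3 SD, set per screening campaign, cut at about 17% in these data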;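 also: 0% = plate median of test compound wells and 100% = 1 µM Z-Phe-Ala-diazomethylketone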
# UPR XBP1 act: activators of adaptive XBP1 UPR arm, primary screen, cell-based, CHO-XBP1 luciferase reporter, luminescence, uHTS | activation, % at 20 µM | hit rate 0.33% among 330,000 | IRE1-XBP1 UPR activation; percent of tunicamycin response, DMSO as zero;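 active = versus positive control, 20 µM dose yields 30% or more activation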;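 also: 100% = tunicamycin at 10 µg/mL and 0% = DMSO only wells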
#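 Material: CHO-XBP1 cells stably carrying IRE1-XBP1-driven luciferase reporter | Medium: F12 with 10% serum | Compound dosing: 20 µM single concentration, DMSO 1% | Incubation: Overnight seeding at 37 °C, 6 h compound treatment at 37 °C | Detection: Steady-Glo luminescence read | Read-out basis: % activation of reporter signal versus tunicamycin and DMSO controls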
# UCH37 DUB inh: inhibitors of human UCH37 deubiquitinase, primary screen, biochemical, Ub-AMC cleavage, fluorescence; Ubiquitin carboxyl-terminal hydrolase isozyme L5 (Homo sapiens), Q9Y5K5; purified proteasome/UCH37; inhibition, % (concentration not given with the values); hit rate 0.33% among 330,000; AID 588478, 2011;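 active = mean inhibition over replicate wells above about 20%, limit read from the data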;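 also: 0% = compound-free wells with enzyme and 100% = wells lacking proteasome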
# Target sequence (Q9Y5K5 whole entry, looked up): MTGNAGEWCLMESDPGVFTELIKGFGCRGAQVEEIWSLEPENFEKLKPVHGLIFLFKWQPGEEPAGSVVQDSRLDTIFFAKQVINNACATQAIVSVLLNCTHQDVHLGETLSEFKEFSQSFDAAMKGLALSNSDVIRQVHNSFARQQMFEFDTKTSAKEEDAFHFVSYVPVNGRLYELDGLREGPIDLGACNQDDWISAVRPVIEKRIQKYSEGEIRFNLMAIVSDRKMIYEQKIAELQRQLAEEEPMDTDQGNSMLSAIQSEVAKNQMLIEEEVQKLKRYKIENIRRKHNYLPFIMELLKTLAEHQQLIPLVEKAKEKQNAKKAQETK
#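 Material: human UCH37 enzyme supplied as purified proteasome complex / Amount: 0.15 nM proteasome as dispensed / Buffer or medium: pH 7.4 Tris-HCl (50 mM) with ovalbumin, ATP-MgCl2, DTT / Times: preincubation 30 min, reaction 25 min, room temperature / Technique: AMC fluorescence from Ub-AMC cleavage, excitation 355 nm, emission 460 nm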
# CHOP UPR activ: activators of apoptotic CHOP UPR arm, primary screen, cell-based, CHO-CHOP luciferase reporter, luminescence, uHTS | activation, % at 10 µM | AID 449763, 2010 | UPR activation; percent of tunicamycin response over DMSO baseline | hit rate 0.34% among 330,000;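 active = at 10 µM dose, activation of 40% or more, normalized to positive control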;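 also: 100% = tunicamycin at 10 µg/mL and 0% = DMSO alone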
#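 System: CHO-CHOP luciferase reporter cell line; amount: 500 cells/well; buffer or medium: F12 medium containing 10% fetal bovine serum; incubation: 6 h compound exposure at 37 °C after overnight seeding; measured by: luciferase luminescence after 10 min with Steady-Glo reagent; evaluation: % reporter activation, DMSO baseline versus tunicamycin full activation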
# CHOP inh: inhibitors of CHOP promoter induction, primary screen, cell-based, unfolded protein response, luciferase reporter | CHO-K1 CHOP-promoter luciferase, tunicamycin-induced, 15-18 h | inhibition, % at 10 µM | hit rate 3.8% among 220,000 | AID 2732, 2010;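 active = compounds that reduced the stress-induced luciferase reporter signal by more than about 70% of percent inhibition, limit read from the data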;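 also: 0% = tunicamycin plus vehicle and 100% = wells without tunicamycin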
# * = called active by the depositor; nt = no result shown.
SMILES,Fh CTSL1 inh,UPR XBP1 act,UCH37 DUB inh,CHOP UPR activ,CHOP inh
Cc1nc(-c2c(C(F)(F)F)noc2-c2ccc(O)cc2O)cs1,-1,-2,3,-1,54
COc1cc(-c2cc(C(=O)Nc3ccc(S(=O)(=O)NCc4ccco4)cc3)c3ccccc3n2)cc(OC)c1OC,1,0,-345,7,79*
Cc1c(C(=O)NN=CC(C)C)[nH]c2c([N+](=O)[O-])cccc12,nt,nt,4,nt,nt
COc1cccc(CNC(=O)c2cc3c(C)nc4ccccc4c3o2)c1,3,-3,-1,-1,48
O=C(O)c1ccc2nc(-c3ccccc3)sc2c1,3,-5,4,-9,42
CCN(CC)CC(=O)NN=C(c1ccccc1)c1ccccc1,0,3,3,2,-2
CC(=O)N(Cc1nc2sc(C)c(C)c2c(=O)[nH]1)C1CCCC1,27*,0,2,1,-10
CC(=NNC(=O)CNC(=O)c1ccccc1F)c1ccc2c(c1)CCCC2,nt,nt,1,nt,nt
CCOC(=O)C1=C(N)Oc2cc(O)ccc2C1c1ccc([N+](=O)[O-])cc1 (stereo not drawn),7,-2,3,0,94*
O=[N+]([O-])c1ccc(-c2ccc(C=Nc3c(-c4ccco4)nc4ccccn34)o2)cc1,nt,nt,9,nt,nt
CC(=NNC(=S)NCc1ccccc1)c1ccc(C(C)(C)C)cc1,nt,nt,2,nt,nt
COc1ccc2ccccc2c1C(O)c1nccn1C (stereo not drawn),0,2,-4,1,84*
COc1cc([N+](=O)[O-])cc(/C=C2/SC(=S)N(Cc3ccccc3)C2=O)c1O,0,nt,21*,nt,nt
O=C(NNC(=O)c1cc(-c2ccc(Cl)c(Cl)c2)nc2ccccc12)Nc1ccccc1,3,5,nt,1,89*
Cc1ccc(C(=O)NN=Cc2ccc(OC(=O)c3cccc(F)c3)cc2)cn1,nt,nt,1,nt,nt
Cc1ccc2c(=O)cc(C(F)F)oc2c1,-2,0,5,1,12
Cc1cccn2c(C=NOCc3cccc(F)c3)c(-c3ccc(Cl)cc3)nc12,nt,nt,-36,nt,nt
CCCC(=O)Nc1ccc(C(=O)Nc2cc(C(F)(F)F)ccc2Cl)cc1,0,6,3,-1,73*
O=C(Nc1cccc(S(=O)(=O)N2CCCCC2)c1)Nc1ccc(Cl)cc1Cl,3,9,4,2,88*
CC(=NNc1nc(N2CCOCC2)nc(N2CCOCC2)n1)c1ccc([N+](=O)[O-])cc1,nt,nt,10,nt,nt
CCOC(=O)c1c(C)[nH]c(C(=O)COC(=O)C(C)Oc2ccc(Cl)cc2Cl)c1C (stereo not drawn),-3,-1,3,0,75*
COCCN(CCOC)S(=O)(=O)c1ccc(C(=O)Nc2nc(C)c(C(C)=O)s2)cc1,20*,-1,9,0,21
C(=C\c1nccc2c1[nH]c1ccccc12)/c1ccccc1,2,-1,nt,5,4
Cc1ccc(S(=O)(=O)NCCNC(=O)c2ccccc2)cc1,2,-2,1,-3,7
COc1ccc(NC2=CC(c3ccc(OC)cc3)N(c3ccc(OC)cc3)C2=O)cc1 (stereo not drawn),2,3,-6,-3,18
SMILES,Fh CTSL1 inh,UPR XBP1 act,UCH37 DUB inh,CHOP UPR activ,CHOP inh
O=C(Oc1ccc(C=NNc2nc(N3CCCCC3)nc(N3CCCCC3)n2)cc1)c1ccco1,nt,nt,1,nt,nt
CC(=O)OCc1c(C(F)(F)F)nn(C)c1Oc1cccc(C(F)(F)F)c1,0,-1,2,2,75*
Cc1cc(C)c(C(=O)Cn2nc(C(=O)O)c3ccccc3c2=O)cc1C,2,0,2,3,-11
Cn1ncc(SCc2ccccc2)c(Cl)c1=O,0,-5,1,2,50
COc1ccc(CNC(=S)NN=Cc2ccncc2)cc1,nt,nt,34*,nt,nt
O=C1CN(C(=O)c2ccc(Br)o2)C(c2ccc(F)cc2)c2cc(Cl)ccc2N1 (stereo not drawn),-1,0,3,-2,69
CC1CCCN(c2cc(N(C)CCO)c([N+](=O)[O-])c3nonc23)C1 (stereo not drawn),11,-2,22*,-1,2
O=C(/C=C/c1ccccc1)/C=C/c1ccccc1,-4,6,5,10,98*
O=P(C(=NO)Sc1ccccc1)(N1CCOCC1)N1CCOCC1,nt,nt,2,nt,nt
O=C1/C(=C/c2ccc([N+](=O)[O-])cc2)C=C(c2ccccc2)N1c1ccccc1,5,-2,7,2,-2
